Myeloid diff MLP: myeloid differentiation induction; ER-HoxA9 myeloid progenitors, lysozyme-GFP differentiation, flow cytometry; calls only at 10 µM; 360,000 compounds, 1% hits; AID 624256;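 active = normalized GFP-positive differentiation at or above the plate's own cutoff, the solvent-only control mean plus 3 SD; inconclusive = no clear call, values can overlap the other calls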;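 note: cells exposed to compound for four days before flow analysis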
Vif imaging: HIV Vif inhibition. inhibition, % at 7.49 µM. AID 602346. HEK293T cells, Vif self-association by quenched fluorescence, imaging, 24 h. 340,000 compounds, 0.35% hits; in the data active = inhibition above about 50%, passing the limit was not always enough; inconclusive = no clear call, values can overlap the other calls; inactive = below about 31%
T cell HTS: modulates CD8 T cell binding to vesicles. 2C CD8+ T cell-vesicle binding, flow cytometry; active compounds read low. response (vesicle binding), % at 7 µM. 330,000 compounds, 0.068% hits. AID 2052;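 active = response, share of CD8 T cells binding vesicles, and their 90th percentile fluorescence all below set limits, cut at about 80% in these data, passing the limit was not always enough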;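 note: values below 100% mean blocked vesicle binding to the CD8+ T cells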
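Material: 2C TCR transgenic mouse naive CD8+ T cells, MACS-purified. Also added: QL9-charged Drosophila Ld/ICAM-1/B7-1 vesicles. Timing: binding 1.5 h at 37 °C. Measured by: high-throughput flow cytometry with anti-B7-1 and anti-CD8 staining. Read-out: percent CD8+ FL2 mean versus row control. Controls: Unloaded micro-vesicles (low), QL9 vesicles with 0.7% DMSO (high).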
CASP6 VEID inh: blocks human caspase-6 cleavage activity. P55212. purified caspase-6, Z-VEID-R110 cleavage fluorescence. inhibition, % at 12.5 µM. 350,000 compounds, 0.53% hits. AID 686996;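 active = mean inhibition across replicates at least about 35%, with every replicate also reaching that limit, limit read from the data; inconclusive = only one of the two criteria met; inactive = neither criterion met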;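 note: 0% = median of neutral control wells and 100% = no fluorescence left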
Target sequence (P55212 24-179 limits assumed): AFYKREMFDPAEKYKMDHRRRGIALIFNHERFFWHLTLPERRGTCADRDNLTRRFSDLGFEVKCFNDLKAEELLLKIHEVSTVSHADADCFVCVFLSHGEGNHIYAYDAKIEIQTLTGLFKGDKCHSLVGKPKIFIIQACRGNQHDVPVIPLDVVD
Target sequence (P55212 194-293 limits assumed): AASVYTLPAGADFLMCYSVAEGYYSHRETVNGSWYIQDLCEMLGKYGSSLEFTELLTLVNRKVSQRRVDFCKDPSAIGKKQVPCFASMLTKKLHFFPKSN
Myeloid diff CP1: promotes myeloid progenitor differentiation; shares compounds with Myeloid diff MLP; ER-HoxA9 myeloid progenitors, GFP/Mac1 double-positive flow; calls only; 2,300 compounds, 2% hits;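 active = share of green or green-and-red cells above 9 and 9% in run 1 or 4 and 3% in run 2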
GFP autofluor: compound fluorescence in myeloid differentiation counter-screen | fluorescence response, % (concentration not given with the values) | ER-HoxA9 myeloid progenitors, no estrogen, GFP autofluorescence flow cytometry; vehicle wells 0%, positive control 100% | 2,300 compounds, 7.4% hits | shares compounds with Myeloid diff MLP;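 active = over 5% cells positive for green fluorescent reporter, or over 2% positive for both it and APC stain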;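 note: range taken on the double positive population between DMSO and positive control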
* marks the source's active call; other numbers are inactive results. Compounds with a hit are over-represented: about 1.4% of the library has one in this group of screens.

How did O=C(C[C@H]1CC[C@H]2[C@@H](COC[C@@H](O)CN2C(=O)c2cccnc2)O1)NCc1ccccc1 do in these assays?
CASP6 VEID inh: 2.0

Results for Cc1cc(=O)n2c3ccccc3n(CC(O)CN3CCCCC3)c2c1C#N (centres undefined) ?
Myeloid diff MLP: active; Vif imaging: 4.0; T cell HTS: 152.9; Myeloid diff CP1: inactive; GFP autofluor: 0.0

What do the screens show for `Cc1cc(C(=O)COC(=O)Cc2n[nH]c(=O)c3ccccc23)c(C)n1-c1ccc2c(c1)OCO2`?
Myeloid diff MLP: active; Vif imaging: -3.6; T cell HTS: 196.6; CASP6 VEID inh: -0.5; Myeloid diff CP1: inactive; GFP autofluor: 0.7

What do the screens show for `CCCCCCCC(=O)NNC(=O)c1ccc(F)cc1`?
Myeloid diff MLP: inactive; Vif imaging: -1.3; T cell HTS: 497.5; Myeloid diff CP1: inactive; GFP autofluor: 0.7

What do the screens show for `COc1ccccc1NC(=O)Nc1sccc1-c1nc2ccccc2s1`?
Myeloid diff MLP: active; Vif imaging: -0.8; T cell HTS: 780.7; CASP6 VEID inh: 1.6; Myeloid diff CP1: inactive; GFP autofluor: 0.0

How did CC(=O)Nc1ccc(S(=O)(=O)NC2(C(F)(F)F)N=C(c3ccccc3)NC2=O)cc1 (centres undefined) do in these assays?
Myeloid diff MLP: inactive; T cell HTS: 461.7; CASP6 VEID inh: 1.6; Myeloid diff CP1: inactive; GFP autofluor: 0.0

Results for Cc1cccc(S(=O)(=O)NC[C@@H]2CC[C@H]3NC[C@H]3O2)c1 ?
CASP6 VEID inh: -1.8

How did COc1ccc(NC(=S)N2CCC3CC2c2c(Cl)cccc23)c(OC)c1 (centres undefined) do in these assays?
Myeloid diff MLP: active; CASP6 VEID inh: -1.9; Myeloid diff CP1: active; GFP autofluor: 0.0

What do the screens show for `CCCC(=O)Nc1ccc2c(c1)C(=O)N(C)C[C@@H](OC)[C@@H](C)CN(C(C)=O)[C@H](C)CO2`?
CASP6 VEID inh: 1.2

How did COc1ccc(S(=O)(=O)N(C)C[C@@H]2Oc3ccc(NC(=O)CCCN(C)C)cc3C(=O)N([C@@H](C)CO)C[C@H]2C)cc1 do in these assays?
CASP6 VEID inh: 2.1

How did O=C(c1cccc(F)c1)N1C[C@H]2[C@@H](c3ccccc31)[C@@H](CO)N2C(=O)c1cccc(F)c1 do in these assays?
CASP6 VEID inh: -1.6

How did Cc1ccc(S(=O)(=O)Nc2ccc(S(=O)(=O)Nc3ncccn3)cc2)cc1 do in these assays?
Myeloid diff MLP: inactive; Vif imaging: -3.6; T cell HTS: 194.4; Myeloid diff CP1: inactive; GFP autofluor: 0.0

What do the screens show for `Cc1ccc(NC(=S)/C(=C(\[O-])c2ccc(C)c([N+](=O)[O-])c2)[n+]2ccccc2)cc1C`?
T cell HTS: 148.3

Results for CCCCn1c(-c2ccoc2C)n[nH]c1=S ?
Myeloid diff MLP: active; Vif imaging: 9.9; T cell HTS: 359.5; Myeloid diff CP1: inactive; GFP autofluor: 0.0

What do the screens show for `O=C(Oc1ccnc2cc(Cl)ccc12)N1CCOCC1`?
Myeloid diff MLP: inactive; Vif imaging: -2.2; T cell HTS: 559.7; CASP6 VEID inh: 4.0; Myeloid diff CP1: inactive; GFP autofluor: 0.3

What do the screens show for `COc1ccccc1C(CCNCc1ccc(N(C)C)cc1)c1ccc(OC(C)C)cc1` (centres undefined)?
Myeloid diff MLP: inactive; Vif imaging: -0.8; T cell HTS: 395.9; CASP6 VEID inh: 5.5; Myeloid diff CP1: inactive; GFP autofluor: 0.0

How did CC(C)(C)c1ccc(S(=O)(=O)NCCOCC(F)(F)C(F)F)cc1 do in these assays?
Myeloid diff MLP: active; T cell HTS: 349.9; CASP6 VEID inh: 3.5; Myeloid diff CP1: inactive; GFP autofluor: 0.0

Results for COC(=O)CN1C(=S)N(c2ccc(OC)cc2)C(=O)/C1=C/c1cccs1 ?
Myeloid diff MLP: inactive; Vif imaging: 20.6; T cell HTS: 380.8

How did Cc1noc(C)c1S(=O)(=O)N(C)C[C@@H]1OCCCC[C@@H](C)Oc2ccc(NC(=O)NC3CCCCC3)cc2C(=O)N([C@H](C)CO)C[C@@H]1C do in these assays?
CASP6 VEID inh: -1.0

How did C[C@H]1CN([C@@H](C)CO)C(=O)c2cccc(NC(=O)C3CCOCC3)c2O[C@@H]1CN(C)CC1CC1 do in these assays?
CASP6 VEID inh: -1.6

How did COc1ccc(NC(=O)c2ccc([N+](=O)[O-])s2)c([N+](=O)[O-])c1 do in these assays?
Myeloid diff MLP: inactive; Vif imaging: 21.7; T cell HTS: 213.1; CASP6 VEID inh: -3.6; Myeloid diff CP1: inactive; GFP autofluor: 0.0

Results for CCNC(=O)[C@H]1[C@H](CO)[C@H]2Cn3c(ccc(-c4ccc(OC)cc4)c3=O)[C@@H]1N2CC ?
CASP6 VEID inh: -0.6

Results for C/C(=C1/SC(N2CCCC2)=NC1=O)c1ccc(Br)cc1 ?
Myeloid diff MLP: active; Vif imaging: -8.5; T cell HTS: 188.6; Myeloid diff CP1: active; GFP autofluor: 1.0

What do the screens show for `CC1(C)O[C@H]2CC(=O)OC[C@@]23C1CC(=O)[C@]1(C)C3CC[C@@]2(C)[C@H](c3ccoc3)OC(=O)[C@H]3O[C@]321` (some centres undefined)?
Myeloid diff MLP: active; Vif imaging: 12.0; T cell HTS: 122.4; CASP6 VEID inh: 1.5; Myeloid diff CP1: inactive; GFP autofluor: 0.0

How did Cc1ccc(S(=O)(=O)Nc2ccccc2)cc1[N+](=O)[O-] do in these assays?
Myeloid diff MLP: inactive; Vif imaging: -5.1; CASP6 VEID inh: 1.3

How did Cc1ccc(C2=NCCNC2=O)c(C)c1 do in these assays?
Myeloid diff MLP: inactive; T cell HTS: 272.0; Myeloid diff CP1: inactive; GFP autofluor: 0.9

Results for CC(C)NC(=O)N(C)C[C@H]1Oc2ncc(C#Cc3ccncc3)cc2C(=O)N([C@@H](C)CO)C[C@@H]1C ?
CASP6 VEID inh: 0.1

What do the screens show for `O=C(NCc1ccccc1)C(C(=O)c1ccc(F)cc1)n1ccccc1=O` (centres undefined)?
Myeloid diff MLP: inactive; T cell HTS: 203.2; Myeloid diff CP1: inactive; GFP autofluor: 0.7

What do the screens show for `O=C1NCCN1c1ccc(CN2CCN(C3CCCCC3)C(CCO)C2)cc1` (centres undefined)?
Myeloid diff MLP: inactive; Vif imaging: 3.6; T cell HTS: 782.0; CASP6 VEID inh: -2.6; Myeloid diff CP1: inactive; GFP autofluor: 0.0

How did C#CC[N+](CC)(CC)CC#Cc1cccc(Cl)c1 do in these assays?
Myeloid diff MLP: active; Vif imaging: inconclusive; T cell HTS: 156.8; Myeloid diff CP1: inactive; GFP autofluor: 0.9

Results for O=C1C2C(C(=O)N1CC1CCCO1)C1C=CC2C12CC2 (centres undefined) ?
Vif imaging: 4.6; T cell HTS: 558.4; Myeloid diff CP1: inactive; GFP autofluor: 0.9

Results for O=C(C1=C[C@@H](c2ccc3c(c2)Cc2ccccc2-3)C[C@@H](OCCCCO)O1)N1CCCCC1 ?
CASP6 VEID inh: -1.1

Source: PubChem
